According to PMC3755622 (Archives of biochemistry and biophysics, 2013):
pKi: −log10 of the molar value. Values belong to the compound of their own block, whether it stands above or below them.

Columns and labels:
Assay type in all cases: biochemical, Prunus dulcis
[1] = system: sweet almond β-glucosidase; assay: KM as Ki from inhibition of pNPG hydrolysis at […] nm; conditions: pH 6.3, 0.01 M MES, 0.01 M NaCl, 4.6% v/v DMSO, 25°C; kcat calculated from kcat/KM and KM
[2] = system: sweet almond β-glucosidase; assay: initial velocity, stopped assay, glucose by hexokinase / G6PDH; conditions: pH 6.3, 0.01 M MES, 0.01 M NaCl, 4.6% v/v DMSO, 25°C, H2O
Summary of the method: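 Chromatographically purified almond enzyme (65 kD), diluted from stock in 0.01 M MES/0.01 M NaCl pH 6.3, added to about 2 μg/mL to start the reaction at 25.0 °C. Thioglucoside substrate came from DMSO stock. Aliquots were withdrawn and glucose measured by coupled yeast hexokinase/L. mesenteroides G6PDH (10 mM ATP, 5 mM MgSO4, 1 mM NAD+, pH 7.5), reading NADH at 340 nm. Km came from non-linear Michaelis-Menten fit.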

[3] = target: sweet almond β-glucosidase; assay: inhibition of pNPG hydrolysis, p-nitrophenolate at […] nm; conditions: pNPG about 0.1 mM, pH 6.3, 25°C; not detectably hydrolysed
[4] = system: sweet almond β-glucosidase; assay: p-nitrophenolate absorbance at […] nm; conditions: pH 6.3, 0.01 M MES, 0.01 M NaCl, 4.6% v/v DMSO, 25°C

Compound: Cn1c(S[C@@H]2O[C@H](CO)[C@@H](O)[C@H](O)[C@H]2O)nc2ccccc21 [GlcS(N-Me)Biz, 1'-methylbenzimidazol-2'-yl 1-thio-β-D-glucopyranoside]
- Km [1]: 47000 µM

Compound: OC[C@H]1O[C@@H](SC2=NCCS2)[C@H](O)[C@@H](O)[C@@H]1O [GlcSTaz, 2-thiazolinyl1-thio-β-D-glucopyranoside]
- pKi [3]: 2.06

Compound: O=[N+]([O-])c1ccc(O[C@@H]2O[C@H](CO)[C@@H](O)[C@H](O)[C@H]2O)cc1 [pNPG, p-nitrophenyl β-D-glucopyranoside]
- Km [4]: 2500 µM

Second part, the compound after the results:

- Km [2]: 2500 µM
Compound: OC[C@H]1O[C@@H](Sc2nc3ccccc3[nH]2)[C@H](O)[C@@H](O)[C@@H]1O [GlcSBiz, 2'-benzimidazolyl 1-thio-β-D-glucopyranoside]

- Km [1]: 2700 µM
Compound: OC[C@H]1O[C@@H](Sc2nc3ccccc3o2)[C@H](O)[C@@H](O)[C@@H]1O [GlcSBox, 2-benzoxazolyl 1-thio β-D-glucopyranoside]
